Key:
[1] = tested on: Human immunodeficiency virus 1; assay: Antiviral activity against HIV1 NL4-3 with K103N/L100I double mutant in human TZM-b1 cells assessed as beta-galactosidase activity after 48 hrs by single round replication assay; type: functional, organism-based; details: Human immunodeficiency virus 1, NL4-3, TZM-b1, 48 h
Summary of the method: (§1)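 TZM-bl cells (DMEM, 5% heat-inactivated FBS) plated at 5000 cells/well and grown 48 h. Medium replaced with compound at 0.00128–4 µM. After 4 h, cells infected with NL4-3-derived RT-mutant virus equal to 100 ng p24. Virus stocks came from HEK293 cells transfected with sequence-verified mutant clones. At 48 h, cells lysed in PBS/0.1% NP-40/5 mM MgCl2 and β-galactosidase read with CPRG. EC50 taken from dose-response curves.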

[2] = tested on: Human immunodeficiency virus 1; assay: Antiviral activity against HIV1 NL4-3 with L100I mutant in human TZM-b1 cells assessed as beta-galactosidase activity after 48 hrs by single round replication assay; type: functional, organism-based; details: Human immunodeficiency virus 1, NL4-3, TZM-b1, 48 h; summary of the method: as §1
[3] = tested on: Human immunodeficiency virus 1; assay: Antiviral activity against HIV1 NL4-3 with K103N mutant in human TZM-b1 cells assessed as beta-galactosidase activity after 48 hrs by single round replication assay; type: functional, organism-based; details: Human immunodeficiency virus 1, NL4-3, TZM-b1, 48 h; summary of the method: as §1
[4] = tested on: Human immunodeficiency virus 1; assay: Antiviral activity against HIV1 NL4-3 with double K103N/L100I mutant in human MT4 cells assessed as inhibition of virus-induced cytopathicity after 5 days by multiple round replication assay; type: functional, organism-based; details: Human immunodeficiency virus 1, NL4-3, MT4, 120 h
Summary of the method: (§2)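 MT-4 human T-cells, cultured in RPMI 1640 with 10% heat-inactivated FBS at 37 °C, 5% CO2, infected with HIV-1 NL4-3-derived mutant strains, then exposed to a range of compound concentrations. After 5 days, viability of infected and mock-infected cells read by WST-1 tetrazolium cleavage.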

[5] = tested on: Human immunodeficiency virus 1; assay: Antiviral activity against wild type HIV1 NL4-3 in human TZM-b1 cells assessed as beta-galactosidase activity after 48 hrs; type: functional, organism-based; details: Human immunodeficiency virus 1, NL4-3, TZM-b1, 48 h
Summary of the method: (§3)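 Cells plated at 5000/well, incubated 48 h, then medium replaced with compound (0.00128 to 4 µM). Infection 4 h later with cell-free NL4-3 virus equivalent to 100 ng p24. At 48 h postinfection cells lysed in PBS with 0.1% NP-40 and 5 mM MgCl2. β-Galactosidase read with chlorophenol red β-D-galactopyranoside. EC50 taken from dose-response curves.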

[6] = tested on: Human immunodeficiency virus 1; assay: Antiviral activity against HIV1 NL4-3 with L100I mutant in human MT4 cells assessed as inhibition of virus-induced cytopathicity after 5 days by multiple round replication assay; type: functional, organism-based; details: Human immunodeficiency virus 1, NL4-3, MT4, 120 h; summary of the method: as §2
[7] = tested on: Human immunodeficiency virus 1; assay: Antiviral activity against HIV1 NL4-3 with K103N mutant in human MT4 cells assessed as inhibition of virus-induced cytopathicity after 5 days by multiple round replication assay; type: functional, organism-based; details: Human immunodeficiency virus 1, NL4-3, MT4, 120 h; summary of the method: as §2
[8] = tested on: Human immunodeficiency virus 1; assay: Antiviral activity against HIV1 NL4-3 with Y181C mutant in human MT4 cells assessed as inhibition of virus-induced cytopathicity after 5 days by multiple round replication assay; type: functional, organism-based; details: Human immunodeficiency virus 1, NL4-3, MT4, 120 h; summary of the method: as §2
[9] = tested on: Human immunodeficiency virus 1; assay: Antiviral activity against HIV1 NL4-3 with L100I/V108I double mutant in human TZM-b1 cells assessed as beta-galactosidase activity after 48 hrs by single round replication assay; type: functional, organism-based; details: Human immunodeficiency virus 1, NL4-3, TZM-b1, 48 h; summary of the method: as §1
[10] = tested on: Human immunodeficiency virus 1; assay: Antiviral activity against HIV1 NL4-3 in human TZM-b1 cells assessed as beta-galactosidase activity after 48 hrs by single round replication assay; details: Human immunodeficiency virus 1, NL4-3, TZM-b1, 48 h
[11] = tested on: Human immunodeficiency virus 1; assay: Antiviral activity against HIV1 NL4-3 with K103N/V108I double mutant in human TZM-b1 cells assessed as beta-galactosidase activity after 48 hrs by single round replication assay; details: Human immunodeficiency virus 1, NL4-3, TZM-b1, 48 h
[12] = tested on: Human immunodeficiency virus 1; assay: Antiviral activity against HIV1 NL4-3 with K103N/Y181C double mutant in human TZM-b1 cells assessed as beta-galactosidase activity after 48 hrs by single round replication assay; details: Human immunodeficiency virus 1, NL4-3, TZM-b1, 48 h
[13] = tested on: Human immunodeficiency virus 1; assay: Antiviral activity against wild type HIV1 NL4-3 in human HeLaP4 cells assessed as beta-galactosidase activity after 48 hrs; type: functional, organism-based; details: Human immunodeficiency virus 1, NL4-3, HeLaP4, 48 h; summary of the method: as §3
[14] = tested on: Human immunodeficiency virus 1; assay: Antiviral activity against HIV1 NL4-3 with V108I mutant in human TZM-b1 cells assessed as beta-galactosidase activity after 48 hrs by single round replication assay; type: functional, organism-based; details: Human immunodeficiency virus 1, NL4-3, TZM-b1, 48 h; summary of the method: as §1
[15] = tested on: Human immunodeficiency virus 1; assay: Antiviral activity against HIV1 NL4-3 with Y181C mutant in human HeLaP4 cells assessed as beta-galactosidase activity after 48 hrs by single round replication assay; type: functional, organism-based; details: Human immunodeficiency virus 1, NL4-3, HeLaP4, 48 h
[16] = Selectivity index, ratio of CC50 for human HeLaP4 cells to EC50 for HIV1 NL4-3; type: toxicity, cell-based; details: read-out: Ratio CC50/EC50
Summary of the method: (§4)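 Viability by WST-1 absorbance at 570 nm relative to drug-free control. Divided by EC50 from the 48 h β-galactosidase infection assay with NL4-3 in the same cell type.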

[17] = Selectivity index, ratio of CC50 for human TZM-b1 cells to EC50 for HIV1 NL4-3; type: toxicity, cell-based; details: read-out: Ratio CC50/EC50; summary of the method: as §4
[18] = tested on: Human immunodeficiency virus 1; assay: Antiviral activity against HIV1 NL4-3 with Y181C mutant in human TZM-b1 cells assessed as beta-galactosidase activity after 48 hrs by single round replication assay; type: functional, organism-based; details: Human immunodeficiency virus 1, NL4-3, TZM-b1, 48 h; summary of the method: as §1
[19] = molecular target: Human immunodeficiency virus type 1 reverse transcriptase (Human immunodeficiency virus 1) (UniProt Q72547); assay: Inhibition of recombinant HIV1 reverse transcriptase assessed as residual activity at 10 uM by […] incorporation assay relative to control
Summary of the method: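 Recombinant HIV-1 RT, compound at 10 µM final (from DMSO). Incubated 10 min at 37 °C, then collected on DEAE filters and washed. Counted by phosphorimager; activity expressed relative to uninhibited RT.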

SMILES | EC50 [3] [nM] | EC50 [5] [nM] | EC50 [10] [nM] | EC50 [13] [nM] | selectivity ratio [16] | selectivity ratio [17] | other results
O=C1Nc2ccc(Cl)cc2[C@@](C#CC2CC2)(C(F)(F)F)O1 [EFAVIRENZ] | 31 | < 1 | 235 | – | – | – | EC50 [1]: 3700 nM; EC50 [2]: 17 nM; EC50 [4]: > 10000 nM; EC50 [6]: 167 nM; EC50 [7]: 320 nM; EC50 [8]: 4 nM; EC50 [9]: 14 nM; EC50 [11]: 34 nM; EC50 [12]: 525 nM
CCOC(=O)c1c(O[C@H]2C[C@H](C)C[C@H](C)C2)c(CC)c(C)[nH]c1=O | – | – | – | 236 | – | – | –
CCOC(=O)c1c(O[C@@H]2C[C@H](C)C[C@H](C)C2)c(CC)c(C)[nH]c1=O | > 10000 | – | > 10000 | 36 | 1780 | – | EC50 [14]: 5900 nM; EC50 [2]: 2200 nM; EC50 [15]: 2000 nM
CCc1c(C)[nH]c(=O)c(N)c1O[C@@H]1C[C@H](C)C[C@H](C)C1 | – | – | – | 1200 | 83 | – | –
CCc1c(C)[nH]c(=O)c(CO)c1O[C@@H]1C[C@H](C)C[C@H](C)C1 | – | 121 | – | – | – | > 826 | –
CCc1c(C)[nH]c(=O)c(CN=[N+]=[N-])c1O[C@@H]1C[C@H](C)C[C@H](C)C1 | 74 | < 1 | > 10000 | – | – | > 54000 | EC50 [1]: 828 nM; EC50 [14]: 11 nM; EC50 [2]: 34 nM; EC50 [18]: 206 nM; EC50 [9]: 107 nM; EC50 [11]: 4400 nM; EC50 [12]: 689 nM
CCOC(=O)c1c(OC2CCC(CC)CC2)c(CC)c(C)[nH]c1=O (stereo not drawn) | – | – | – | > 4000 | < 14 | – | –
CCOC(=O)c1c(OC2CCCCCCC2)c(CC)c(C)[nH]c1=O | – | 700 | – | – | – | 83 | Activity [19]: 24%
CCOC(=O)c1c(OC2CCCC2)c(CC)c(C)[nH]c1=O | – | 740 | – | – | – | > 135 | Activity [19]: 58.6%
CCOC(=O)c1c(OC2CCCC(C)C2)c(CC)c(C)[nH]c1=O (stereo not drawn) | – | – | – | 520 | 192 | – | –
CCc1c(OC2CC(C)CC(C)C2)cc(=O)[nH]c1C (stereo not drawn) | – | 275 | – | – | – | 200 | –
CCc1c(C)[nH]c(=O)c(N(C)C)c1O[C@@H]1C[C@H](C)C[C@H](C)C1 | 14 | < 1 | > 10000 | – | – | > 66000 | EC50 [1]: 2900 nM; EC50 [14]: 6 nM; EC50 [2]: 28 nM; EC50 [18]: 177 nM; EC50 [9]: 1600 nM; EC50 [11]: > 10000 nM; EC50 [12]: 245 nM
CCOC(=O)c1c(OC2CCCC(C)C2C)c(CC)c(C)[nH]c1=O (stereo not drawn) | – | – | – | 13 | 2620 | – | –
CCOC(=O)c1c(OC2CCCCCC2)c(CC)c(C)[nH]c1=O | – | 390 | – | – | – | 205 | Activity [19]: 34.6%
CCc1c(C)[nH]c(=O)c(Br)c1O[C@@H]1C[C@H](C)C[C@H](C)C1 | 9 | < 1 | 6300 | – | – | > 28000 | EC50 [1]: 68 nM; EC50 [14]: 1 nM; EC50 [18]: 138 nM; EC50 [9]: 38 nM; EC50 [11]: 780 nM; EC50 [12]: 523 nM

Source: ChEMBL document CHEMBL1136985, “New pyridinone derivatives as potent HIV-1 nonnucleoside reverse transcriptase inhibitors” (J Med Chem, 2009)
